Assay results as given in paper PMC3517057 (ChemMedChem, 2012).

What was measured:
mGlu5 [1] = molecular target: T1, mGlu5 (Rattus norvegicus, UniProt P31424); assay: mGlu5 calcium mobilization assay; format: cell-based
C57Bl/6J mice [2] = assay: Operant sensation seeking; format: in vivo
[3] = Plasma and brain exposure after intraperitoneal dosing in mice; format: in vivo, male CD-1 mice; conditions: 10 mg/kg i.p.
Summary of the method: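 Male CD-1 mice received 10 mg/kg i.p. as a microsuspension in 10% tween 80, with two mice per time point. Brain and plasma were sampled at 0.5, 1, 3 and 6 h post dose.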

[4] = Protein binding in mouse plasma; format: in vitro ADME; conditions: rapid equilibrium dialysis
mice [5] = assay: Marble burying model of anxiety; format: in vivo; conditions: for Inhibition of marble burying: 15 minute pretreatment; for Sedation: marble burying study, i.p., all dosing groups
Summary of the method: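 Mice were scored for burying glass marbles in deep bedding. Test compound or the MTEP positive control (15 mg/kg) was given i.p. in 10% tween 80 vehicle 15 min before testing. Testing ran from 15 to 45 min post dose, with n=12 per dosing group. Significance was P < 0.05 vs vehicle by Dunnett's test.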

[6] = Metabolic stability in mouse liver microsomes; format: in vitro ADME; conditions: 1 µM, 15 min, 37 °C, NADPH
Summary of the method: (§1)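 Test compound at 1 µM was incubated with human or mouse liver microsomes in phosphate buffer with NADPH cofactor, for 15 min at 37 °C with shaking.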

[7] = Metabolic stability in human liver microsomes; format: in vitro ADME; conditions: 1 µM, 15 min, 37 °C, NADPH
Summary of the method: as §1

adenosine A3 receptor = molecular target: T2, adenosine A3 receptor (Homo sapiens, UniProt P0DMS8); assay: Ricerca LeadProfilingScreen radioligand binding, adenosine A3 receptor; conditions: 10 µM
T2 sequence (P0DMS8 1-318): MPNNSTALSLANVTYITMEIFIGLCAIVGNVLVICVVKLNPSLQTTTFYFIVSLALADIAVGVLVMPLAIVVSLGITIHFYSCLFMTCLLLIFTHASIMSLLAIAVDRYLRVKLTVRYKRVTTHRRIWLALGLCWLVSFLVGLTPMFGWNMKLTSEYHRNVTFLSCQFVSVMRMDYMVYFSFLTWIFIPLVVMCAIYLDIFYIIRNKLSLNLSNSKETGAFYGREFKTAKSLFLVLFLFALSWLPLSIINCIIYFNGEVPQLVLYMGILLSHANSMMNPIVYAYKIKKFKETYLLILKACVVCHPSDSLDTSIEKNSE
Summary of the method: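 The test compound was run at 10 µM in a commercial profiling panel of radioligand binding assays covering 68 primary molecular targets, including GPCRs, kinases and ion channels.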

mGlu1–4 and mGlu6–8 = assay: Selectivity against other mGlu receptors; format: cell-based; conditions: 10 µM
[8] = system: 68 primary molecular targets (GPCRs, kinases, ion channels); assay: Ricerca LeadProfilingScreen radioligand binding panel; conditions: 10 µM
[9] = Binding to mouse brain homogenates; format: in vitro ADME; conditions: rapid equilibrium dialysis
mGlu5 [10] = molecular target: T1, mGlu5; assay: Effect on glutamate CRC in rat cortical astrocytes; format: cell-based; conditions: 300 nM, 1 µM, 30 µM 18k
[11] = Exposure following oral dosing in mice; format: in vivo
rat mGlu5 = rat mGlu5 (Rattus norvegicus, UniProt P31424); assay: Glutamate-induced ERK1/2 phosphorylation in HEK293 cells expressing rat mGlu5; format: cell-based; conditions: 10 nM to 1 µM 18k
Chain of rat mGlu5 (P31424 21-1203): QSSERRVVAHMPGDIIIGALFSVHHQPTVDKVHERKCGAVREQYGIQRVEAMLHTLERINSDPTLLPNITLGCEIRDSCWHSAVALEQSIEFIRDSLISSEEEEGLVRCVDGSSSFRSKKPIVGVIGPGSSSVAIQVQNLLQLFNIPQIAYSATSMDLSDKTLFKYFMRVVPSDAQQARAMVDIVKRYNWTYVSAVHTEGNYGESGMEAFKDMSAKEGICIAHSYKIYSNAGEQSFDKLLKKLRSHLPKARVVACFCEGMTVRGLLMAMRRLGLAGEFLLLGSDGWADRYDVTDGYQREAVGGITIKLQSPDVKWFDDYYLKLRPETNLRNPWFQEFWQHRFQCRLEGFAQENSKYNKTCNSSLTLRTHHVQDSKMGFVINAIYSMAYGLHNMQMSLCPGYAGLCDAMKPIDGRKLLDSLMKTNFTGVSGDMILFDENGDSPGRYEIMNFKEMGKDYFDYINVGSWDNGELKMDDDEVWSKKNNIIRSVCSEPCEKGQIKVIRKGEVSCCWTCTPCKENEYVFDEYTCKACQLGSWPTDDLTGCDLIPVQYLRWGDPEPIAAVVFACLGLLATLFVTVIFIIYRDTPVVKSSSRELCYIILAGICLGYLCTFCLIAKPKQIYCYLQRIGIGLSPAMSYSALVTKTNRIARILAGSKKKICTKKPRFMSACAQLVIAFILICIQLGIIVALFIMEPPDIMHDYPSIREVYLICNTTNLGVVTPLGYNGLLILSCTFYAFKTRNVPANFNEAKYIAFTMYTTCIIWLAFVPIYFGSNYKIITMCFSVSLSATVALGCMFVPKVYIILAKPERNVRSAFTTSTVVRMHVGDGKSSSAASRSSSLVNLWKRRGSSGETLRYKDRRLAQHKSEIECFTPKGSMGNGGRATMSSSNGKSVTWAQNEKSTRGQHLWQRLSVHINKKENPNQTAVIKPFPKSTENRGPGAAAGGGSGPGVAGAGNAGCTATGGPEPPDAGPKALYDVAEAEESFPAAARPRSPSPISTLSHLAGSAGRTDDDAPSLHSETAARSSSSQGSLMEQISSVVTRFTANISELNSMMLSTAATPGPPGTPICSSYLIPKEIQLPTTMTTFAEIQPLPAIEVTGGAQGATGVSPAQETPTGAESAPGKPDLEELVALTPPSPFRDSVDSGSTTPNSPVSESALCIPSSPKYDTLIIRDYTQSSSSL

mice [12] = conditions: cited from earlier work
C57Bl/6J mice [13] = conditions: low doses; cited from earlier work
[14] = mGlu5 calcium mobilization, average of at least three determinations

T1 sequence (P31424 21-1203): as above

## N#Cc1cnc(Nc2nc3ccccc3o2)nc1-c1cccs1 [18ee]
mGlu5 [1]; [14]
  IC50: > 10000 nM

## COc1ccccc1-c1nc(Nc2nc3ccccc3o2)ncc1C#N [18g]
mGlu5 [1]; [14]
  IC50: 62 ± 10 nM

## N#Cc1cnc(Nc2nc3ccccc3o2)nc1-c1ccc(F)cc1 [18k]
C57Bl/6J mice [2]; both 30 and 56.6 mg/kg doses i.p., P < 0.05 vs. vehicle
  Efficacy in OSS: significant efficacy
C57Bl/6J mice [2]; i.p., dose response
  Progressive ratio responding for OSS stimuli: dose dependently reduced progressive ratio responding for OSS stimuli
C57Bl/6J mice [2]; i.p., food control
  Effect on responding for a food reinforcer: no significant effects
[3]
  Brain AUC: 1006 ng·h/g
  Plasma AUC: 224 ng·h/mL
[3]; 0.5 h
  Brain [ ]: 136 ng/mL
  Brain:Plasma ratio: 4.3
  Plasma [ ]: 31.8 ng/mL
[3]; 30 minutes
  average brain concentration: 0.41 µM
[3]; 1 h
  Brain [ ]: 283 ng/mL
  Brain:Plasma ratio: 4.4
  Plasma [ ]: 64.7 ng/mL
[3]; 1 hour post dose
  brain concentration: 0.85 µM
[3]; 3 h
  Brain [ ]: 193 ng/mL
  Brain:Plasma ratio: 4.3
  Plasma [ ]: 45.4 ng/mL
[3]; 6 h
  Brain [ ]: 68 ng/mL
  Brain:Plasma ratio: 7.4
  Plasma [ ]: 9.2 ng/mL
[3]; exposure ratio, to 1
  brain to plasma ratio: more than 4
[4]
  bound to mouse plasma: 99.4%
Mice [5]; 56.6 mg/kg i.p. (highest dose), P < 0.05 vs. vehicle
  Inhibition of marble burying: Significant inhibition of marble burying
Mice [5]
  Sedation: No sedation was observed
[6]
  Stability in liver microsomes: Enhanced stability relative to 13
[7]
  Stability in liver microsomes: Enhanced stability relative to 13
mGlu5 [1]; [14]
  IC50: 91 ± 22 nM
Adenosine A3 receptor
  inhibition of binding: 73%
mGlu1–4 and mGlu6–8
  Activity against other mGlu receptors: no observable activity
[8]
  Inhibition of radioligand binding in 68-target panel: inhibition of more than 50% of radioligand binding was observed only in the adenosine A3 receptor assay
[9]
  bound to mouse brain homogenates: 99.5%
mGlu5 [10]
  Effect on glutamate concentration response curve: induced a rightward shift in the glutamate concentration response curve (CRC) and reduced the maximal effect of glutamate
[11]
  Exposure in plasma and brain: no exposure above detectable limits in either plasma or brain
Rat mGlu5
  Effect on ERK1/2 phosphorylation response to glutamate: blocked the effect of glutamate in a concentration dependent manner

## N#Cc1cnc(Nc2nc3ccccc3o2)nc1-c1ccc(C(F)(F)F)cc1 [18m]
mGlu5 [1]; [14]
  IC50: > 30000 nM

## CCOc1ccccc1-c1nc(Nc2nc3ccccc3o2)ncc1C#N [18r]
mGlu5 [1]; [14]
  IC50: 6580 ± 1670 nM

## N#Cc1cnc(Nc2nc3ccccc3o2)nc1-c1ccc(F)c(F)c1 [18t]
mGlu5 [1]; [14]
  IC50: 2580 ± 1170 nM

## N#Cc1cnc(Nc2nc3ccccc3o2)nc1-c1ccc(Cl)cc1F [18y]
mGlu5 [1]; [14]
  IC50: 375 ± 90 nM

## COc1cc(F)ccc1-c1nc(Nc2nc3ccccc3o2)ncc1C#N [18z]
mGlu5 [1]; [14]
  IC50: 217 ± 10 nM

## Cc1cccc(C#Cc2ccccc2)n1 [MPEP]
Mice [12]
  Efficacy in marble burying model: effective

## Cc1nc(C#Cc2cccnc2)cs1 [MTEP, reference compound]
Mice [5]; 15 mg/kg i.p., positive control
  Inhibition of marble burying: Robust inhibition of marble burying
Mice [5]
  Sedation: No sedation was observed

## OCCN1CCN(CC/C=C2/c3ccccc3Sc3ccc(C(F)(F)F)cc32)CC1 [cis-flupenthixol]
C57Bl/6J mice [13]
  Responding for OSS stimuli: increased responding for OSS stimuli

## N#Cc1cnc(Nc2nc3ccccc3o2)nc1-c1ccccc1 [compound 13]
mGlu5 [1]; [14]
  IC50: 89 ± 32 nM
mGlu5 [1]; original batch of virtual screen hit (ChemDiv), 10-point CRC
  IC50: 75 nM

## CN1CC(=O)NC1=NC(=O)Nc1cccc(Cl)c1 [fenobam]
Mice [12]
  Efficacy in marble burying model: effective
